Laboratory results published in ChEMBL document CHEMBL3997766, “Synthesis and pre-clinical studies of new amino-acid ester thiazolide prodrugs” (Eur J Med Chem, 2017).

Tests used:
Plasma [1] = assay: Drug level in Sprague-Dawley rat plasma treated with RM-5061 at 10 to 75 mg/kg administered via oral gavage qd for 28 consecutive days; format: ADME, organism-based; settings: in vivo
How it was run: (§1)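 In a sub-acute study, Sprague-Dawley rats were dosed once daily for 28 consecutive days at 10, 30 or 75 mg/kg, given as a yellow suspension. There were four groups of up to 30 rats each (15M/15F) to assess systemic exposure.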

Canis familiaris = assay: Drug level in Beagle dog plasma treated with RM-5061 up to 25 mg/kg administered orally as gelatin capsule once daily for 28 days measured on day 1 and 29; format: ADME, organism-based, Canis lupus familiaris; settings: in vivo, po, 672 h
How it was run: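 Beagle dogs received the drug orally in a single gelatin capsule at 5, 15 or 25 mg/kg once daily for 28 consecutive days in a sub-acute toxicity study assessing systemic exposure.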

Plasma [2] = assay: Elimination half life in Sprague-Dawley rat assessed as tizoxanide-glucuronide level in plasma at 10 to 75 mg/kg administered via oral gavage qd for 28 consecutive days; format: ADME, organism-based; settings: in vivo; how it was run: as §1
Plasma [3] = assay: Elimination half life in Sprague-Dawley rat assessed as tizoxanide level in plasma at 10 to 75 mg/kg administered via oral gavage qd for 28 consecutive days; format: ADME, organism-based; settings: in vivo; how it was run: as §1
Rattus norvegicus [4] = assay: Drug level in Sprague-Dawley rat treated with Nitazoxanide at 6 mg/kg, iv measured at 0.7 to 2.1 hrs post dose; format: ADME, organism-based; settings: in vivo
[5] = Drug excretion in po dosed human faeces; format: ADME, organism-based, Feces; settings: read-out: Drug excretion
Rattus norvegicus [6] = assay: Tmax in male Sprague-Dawley rat assessed as Tizoxanide level in plasma at 30 mg/kg, po; format: ADME, organism-based; settings: in vivo
How it was run: (§2)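 Plasma tizoxanide and tizoxanide glucuronide were measured and PK parameters derived. AUCs were dose-corrected to 30 mg/kg for bioavailability.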

Rattus norvegicus [7] = assay: Cmax in Sprague-Dawley rat assessed as tizoxanide-glucuronide level in plasma at 30 mg/kg, po administered as single dose; format: ADME, organism-based; design: dose 30 mg/kg, route oral; settings: in vivo
How it was run: (§3)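 Rats in groups of three received one compound as a single oral dose (30 mg/kg) or a single intravenous injection (6 mg/kg), with four compounds studied separately. Serial blood samples were drawn at 5, 10, 15 and 30 min and at 1, 2, 4, 8, 23 and 24 h post-dose. Plasma parent drug and metabolites were quantified and PK parameters were derived.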

Rattus norvegicus [8] = assay: Cmax in Sprague-Dawley rat assessed as Tizoxanide-glucuronide level in plasma at 6 mg/kg, iv administered as single dose; format: ADME, organism-based; design: dose 6 mg/kg, route intravenous; settings: in vivo; how it was run: as §3
Rattus norvegicus [9] = assay: Cmax in Sprague-Dawley rat assessed as Tizoxanide level in plasma at 30 mg/kg, po administered as single dose; format: ADME, organism-based; design: dose 30 mg/kg, route oral; settings: in vivo; how it was run: as §3
Rattus norvegicus [10] = assay: Tmax in male Sprague-Dawley rat assessed as tizoxanide-glucuronide level in plasma at 30 mg/kg, po administered as single dose; format: ADME, organism-based; settings: in vivo; how it was run: as §2
Plasma [11] = assay: Drug metabolism in Sprague-Dawley rat assessed as tizoxanide-glucuronide formation in plasma at 30 mg/kg, po administered as single dose measured after 5 mins; format: ADME, organism-based; settings: in vivo; how it was run: as §2
Rattus norvegicus [12] = assay: Tmax in female Sprague-Dawley rat assessed as Tizoxanide level in plasma at 30 mg/kg, po; format: ADME, organism-based; settings: in vivo; how it was run: as §2
Rattus norvegicus [13] = assay: AUC (0 to t) in male Sprague-Dawley rat assessed as Tizoxanide-glucuronide level in plasma at 6 mg/kg, iv administered as single dose; format: ADME, organism-based; settings: in vivo; how it was run: as §2
Rattus norvegicus [14] = assay: Elimination half life in Sprague-Dawley rat assessed as Tizoxanide level in plasma at 6 mg/kg, iv administered as single dose; format: ADME, organism-based; settings: in vivo; how it was run: as §2
Rattus norvegicus [15] = assay: Tmax in female Sprague-Dawley rat assessed as tizoxanide-glucuronide level in plasma at 30 mg/kg, po administered as single dose; format: ADME, organism-based; settings: in vivo; how it was run: as §2
[16] = Oral bioavailability in human; format: ADME, organism-based; settings: in vivo
Rattus norvegicus [17] = assay: AUC (0 to t) in Sprague-Dawley rat assessed as tizoxanide-glucuronide level in plasma at 30 mg/kg, po administered as single dose; format: ADME, organism-based; settings: in vivo; how it was run: as §2
Rattus norvegicus [18] = assay: Cmax in Sprague-Dawley rat assessed as Tizoxanide level in plasma at 6 mg/kg, iv administered as single dose; format: ADME, organism-based; design: dose 6 mg/kg, route intravenous; settings: in vivo; how it was run: as §3
Rattus norvegicus [19] = assay: Tmax in female Sprague-Dawley rat assessed as Tizoxanide-glucuronide level in plasma at 6 mg/kg, iv administered as single dose; format: ADME, organism-based; settings: in vivo; how it was run: as §2
Rattus norvegicus [20] = assay: Tmax in male Sprague-Dawley rat assessed as Tizoxanide-glucuronide level in plasma at 6 mg/kg, iv administered as single dose; format: ADME, organism-based; settings: in vivo; how it was run: as §2
Rattus norvegicus [21] = assay: AUC (0 to t) in Sprague-Dawley rat assessed as Tizoxanide level at 30 mg/kg, po administered as single dose; format: ADME, organism-based; settings: in vivo; how it was run: as §2
[22] = Drug excretion in po dosed human urine; format: ADME, organism-based; settings: read-out: Drug excretion
Rattus norvegicus [23] = assay: AUC (0 to t) in Sprague-Dawley rat assessed as Tizoxanide level in plasma at 6 mg/kg, iv administered as single dose; format: ADME, organism-based; settings: in vivo; how it was run: as §2
[24] = Prodrug activation at room temperature after 3 weeks assessed as tizoxanide formation by NMR method

O=C(Nc1ncc([N+](=O)[O-])s1)c1ccccc1O[C@@H]1O[C@H](C(=O)O)[C@@H](O)[C@H](O)[C@H]1O
Drug metabolism (Plasma [1]): Metabolite_Detected
Drug metabolism (Canis familiaris): Metabolite_Detected
beta t1/2 (Plasma [2]): 90 to 660 min

O=C(Nc1ncc([N+](=O)[O-])s1)c1ccccc1O [TIZOXANIDE]
Drug metabolism (Plasma [1]): Metabolite_Detected
Drug metabolism (Canis familiaris): Metabolite_Detected
beta t1/2 (Plasma [3]): 42 to 222 min
Drug metabolism (Rattus norvegicus [4]): Metabolite_Detected

CC(=O)Oc1ccccc1C(=O)Nc1ncc([N+](=O)[O-])s1 [NITAZOXANIDE]
dose excreted [5]: 64%
Tmax (Rattus norvegicus [6]): 42 min
Cmax (Rattus norvegicus [7]): 4620 ng/mL
Cmax (Rattus norvegicus [8]): 11050 ng/mL
Cmax (Rattus norvegicus [9]): 742 ng/mL
Tmax (Rattus norvegicus [10]): 42 min
Drug metabolism (Plasma [11]): Metabolite_Detected
Tmax (Rattus norvegicus [12]): 126 min
AUCt (Rattus norvegicus [13]): 6500 ng·h/mL
beta t1/2 (Rattus norvegicus [14]): 12 min
Tmax (Rattus norvegicus [15]): 84 min
bioavailability [16]: ≤ 30%
AUCt (Rattus norvegicus [17]): 15950 ng·h/mL
Cmax (Rattus norvegicus [18]): 20500 ng/mL
Tmax (Rattus norvegicus [19]): 42 min
Tmax (Rattus norvegicus [20]): 24 min
AUCt (Rattus norvegicus [21]): 2040 ng·h/mL
dose excreted [22]: 33%
AUCt (Rattus norvegicus [23]): 14100 ng·h/mL

CC(C)[C@H](N)C(=O)Oc1ccccc1C(=O)Nc1ncc([N+](=O)[O-])s1
Drug metabolism [24]: 20%
